In ChEMBL document CHEMBL1221324, “Synthesis and characterization of mitoQ and idebenone analogues as mediators of oxygen consumption in mitochondria” (2010):
Activity calls are given as the source filed them. The calls are words filed in the database; no cut-off is given here.

Experiments:
C2C12 = assay: Inhibition of rotenone-induced blockade of mitochondrial complex 1 in mouse C2C12 cells assessed as increase of oxygen consumption at 10 uM after 2 hrs by fluorescence assay in presence of FCCP; format: cell-based
Summary of the method: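 C2C12 cells grown in DMEM with 10% FBS and 2 mM glutamine were trypsinized, resuspended in phenol red-free medium and pretreated with 25 nM rotenone. They were plated at 200,000 cells/well on an oxygen biosensor plate and given 10 μM compound with 5 μM FCCP. Fluorescence (ex 485/em 620 nm) was followed for 2 h. Rate is M/T, slope at 50% maximum over time to 50% maximum, in triplicate.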

CCRF-CEM [1] = assay: Cytoprotective activity against diethyl maleate-induced cell death in human CEM cells assessed as cell viability at 0.5 uM treated 18 hrs before diethyl maleate challenge measured after 4 hrs by trypan blue assay; format: functional; details: read-out: Activity
Summary of the method: (§1)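 CEM leukemia cells grown in RPMI 1640 with 10% FBS and 1% penicillin-streptomycin; 5 × 10⁵ cells/well pretreated with compound for 18 h, then exposed to 5 mM diethyl maleate at 37 °C, 5% CO2 for 4 h. Viability by 0.4% trypan blue exclusion, as percent of control cells given neither DEM nor compound; mean ± SD, n=3.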

CCRF-CEM [2] = assay: Cytoprotective activity against diethyl maleate-induced cell death in human CEM cells assessed as cell viability at 0.1 uM treated 18 hrs before diethyl maleate challenge measured after 4 hrs by trypan blue assay; format: functional; details: read-out: Activity; summary of the method: as §1
CCRF-CEM [3] = assay: Cytoprotective activity against diethyl maleate-induced cell death in human CEM cells assessed as cell viability at 2.5 uM treated 18 hrs before diethyl maleate challenge measured after 4 hrs by trypan blue assay; format: functional; details: read-out: Activity; summary of the method: as §1

Compound	Rescue of oxygen consumption (active/not active) (C2C12)	viability at 0.5 µM (CCRF-CEM [1])	viability at 0.1 µM (CCRF-CEM [2])	viability at 2.5 µM (CCRF-CEM [3])
COC1=C(OC)C(=O)C(CCCCCCCCCCCCCCC[P+](c2ccccc2)(c2ccccc2)c2ccccc2)=C(C)C1=O	inactive	–	–	–
COC1=C(C)C(=O)C(C)=C(CCCCCCCCCCO)C1=O	–	21.2%	8.27%	77.1%
CC1=C(C)C(=O)C(CCCCCCCCCCO)=C(C)C1=O	–	77.3%	34.8%	96.3%
COC1=C(OC)C(=O)C(CCCCC[P+](c2ccccc2)(c2ccccc2)c2ccccc2)=C(C)C1=O	inactive	–	–	–
COC1=C(OC)C(=O)C(CCC[P+](c2ccccc2)(c2ccccc2)c2ccccc2)=C(C)C1=O	Active	–	–	–
COC1=C(OC)C(=O)C(CCCCCCCCCCO)=C(C)C1=O [IDEBENONE]	–	35.8%	24.6%	86.2%
COC1=C(OC)C(=O)C(CCCCCCCCCC[P+](c2ccccc2)(c2ccccc2)c2ccccc2)=C(C)C1=O	inactive	–	–	–
COC1=C(C)C(=O)C(CCCCCCCCCCO)=C(C)C1=O	–	74.7%	22.9%	82.3%
